Measured values from paper PMC5730044 (International journal of medical microbiology : IJMM, 2014).
≈ marks a conversion by molar mass, not a printed value.

Columns and labels:
[1] = biological target: T1, pneumococcal NA (Streptococcus pneumoniae, UniProt P62575); assay type: biochemical, S. pneumoniae; conditions: precipitated total proteins of all strains
[2] = biological target: T1, pneumococcal NA; assay type: biochemical, S. pneumoniae; conditions: data not shown
[3] = test system: pneumococcal NA of strain DSM20566; assay: Lectin-based hemagglutination; assay type: cell-based, S. pneumoniae; conditions: minimal NA inhibitory concentration
[4] = test system: pneumococcal NA of strain D39; assay: Lectin-based hemagglutination; assay type: cell-based, S. pneumoniae; conditions: for Inhibitory concentration (HA assay): minimal NA inhibitory concentration, strain D39
[5] = test system: pneumococcal NA of strain CJ9400; assay: Lectin-based hemagglutination; assay type: cell-based, S. pneumoniae; conditions: minimal NA inhibitory concentration
[6] = test system: S. pneumoniae DSM20566; assay: Broth microdilution assay; assay type: cell-based; conditions: Streptococcus pneumoniae, DSM20566, 18 h, read-out: 90% minimal inhibitory concentration
[7] = test system: S. pneumoniae D39; assay: Broth microdilution assay; assay type: cell-based; conditions: Streptococcus pneumoniae, D39, 18 h, read-out: 90% minimal inhibitory concentration
[8] = test system: S. pneumoniae DSM14378; assay: Broth microdilution assay; assay type: cell-based; conditions: Streptococcus pneumoniae, DSM14378, 18 h, read-out: 90% minimal inhibitory concentration
[9] = test system: S. pneumoniae CJ9400; assay: Broth microdilution assay; assay type: cell-based; conditions: Streptococcus pneumoniae, CJ9400, 18 h, read-out: 90% minimal inhibitory concentration
[10] = test system: S. pneumoniae CF6937; assay: Broth microdilution assay; assay type: cell-based; conditions: Streptococcus pneumoniae, CF6937, 18 h, read-out: 90% minimal inhibitory concentration
[11] = test system: S. pneumoniae BC7326; assay: Broth microdilution assay; assay type: cell-based; conditions: Streptococcus pneumoniae, BC7326, 18 h, read-out: 90% minimal inhibitory concentration
[12] = test system: S. pneumoniae CF8919; assay: Broth microdilution assay; assay type: cell-based; conditions: Streptococcus pneumoniae, CF8919, 18 h, read-out: 90% minimal inhibitory concentration
[13] = test system: S. pneumoniae PN8828; assay: Broth microdilution assay; assay type: cell-based; conditions: Streptococcus pneumoniae, PN8828, 18 h, read-out: 90% minimal inhibitory concentration
[14] = test system: S. pneumoniae BC57; assay: Broth microdilution assay; assay type: cell-based; conditions: Streptococcus pneumoniae, BC57, 18 h, read-out: 90% minimal inhibitory concentration
[15] = test system: S. pneumoniae DSM20566; assay: Biofilm inhibition assay; assay type: cell-based; conditions: DSM20566, TSB, 24 h
[16] = test system: S. pneumoniae D39; assay: Biofilm inhibition assay; assay type: cell-based; conditions: D39, TSB, 24 h
[17] = test system: S. pneumoniae DSM14378; assay: Biofilm inhibition assay; assay type: cell-based; conditions: DSM14378, TSB, 24 h
[18] = test system: S. pneumoniae CJ9400; assay: Biofilm inhibition assay; assay type: cell-based; conditions: CJ9400, TSB, 24 h
[19] = test system: S. pneumoniae CF6937; assay: Biofilm inhibition assay; assay type: cell-based; conditions: CF6937, TSB, 24 h
[20] = test system: S. pneumoniae BC7326; assay: Biofilm inhibition assay; assay type: cell-based; conditions: BC7326, TSB, 24 h
[21] = test system: S. pneumoniae CF8919; assay: Biofilm inhibition assay; assay type: cell-based; conditions: CF8919, TSB, 24 h
[22] = test system: S. pneumoniae PN8828; assay: Biofilm inhibition assay; assay type: cell-based; conditions: PN8828, TSB, 24 h
[23] = test system: S. pneumoniae BC57; assay: Biofilm inhibition assay; assay type: cell-based; conditions: BC57, TSB, 24 h
[24] = test system: S. pneumoniae DSM20566; assay: Minimal bactericidal concentration; assay type: cell-based; conditions: viability reduced by ≥99.9%
[25] = test system: S. pneumoniae D39; assay: Minimal bactericidal concentration; assay type: cell-based; conditions: viability reduced by ≥99.9%
[26] = test system: S. pneumoniae DSM14378; assay: Minimal bactericidal concentration; assay type: cell-based; conditions: viability reduced by ≥99.9%
[27] = test system: S. pneumoniae CJ9400; assay: Minimal bactericidal concentration; assay type: cell-based; conditions: viability reduced by ≥99.9%
[28] = test system: S. pneumoniae CF6937; assay: Minimal bactericidal concentration; assay type: cell-based; conditions: viability reduced by ≥99.9%
[29] = test system: S. pneumoniae BC7326; assay: Minimal bactericidal concentration; assay type: cell-based; conditions: viability reduced by ≥99.9%
[30] = biological target: T1, pneumococcal NA; conditions: ref Gut et al., 2011; cited from earlier work
[31] = biological target: recombinant NanA of DSM20566 (Streptococcus pneumoniae, UniProt P62575); assay type: biochemical, S. pneumoniae; conditions: for mechanism of inhibition: rNanA, Lineweaver-Burk / SigmaPlot analysis
Sequence of recombinant NanA of DSM20566 (P62575 116-1035 limits assumed): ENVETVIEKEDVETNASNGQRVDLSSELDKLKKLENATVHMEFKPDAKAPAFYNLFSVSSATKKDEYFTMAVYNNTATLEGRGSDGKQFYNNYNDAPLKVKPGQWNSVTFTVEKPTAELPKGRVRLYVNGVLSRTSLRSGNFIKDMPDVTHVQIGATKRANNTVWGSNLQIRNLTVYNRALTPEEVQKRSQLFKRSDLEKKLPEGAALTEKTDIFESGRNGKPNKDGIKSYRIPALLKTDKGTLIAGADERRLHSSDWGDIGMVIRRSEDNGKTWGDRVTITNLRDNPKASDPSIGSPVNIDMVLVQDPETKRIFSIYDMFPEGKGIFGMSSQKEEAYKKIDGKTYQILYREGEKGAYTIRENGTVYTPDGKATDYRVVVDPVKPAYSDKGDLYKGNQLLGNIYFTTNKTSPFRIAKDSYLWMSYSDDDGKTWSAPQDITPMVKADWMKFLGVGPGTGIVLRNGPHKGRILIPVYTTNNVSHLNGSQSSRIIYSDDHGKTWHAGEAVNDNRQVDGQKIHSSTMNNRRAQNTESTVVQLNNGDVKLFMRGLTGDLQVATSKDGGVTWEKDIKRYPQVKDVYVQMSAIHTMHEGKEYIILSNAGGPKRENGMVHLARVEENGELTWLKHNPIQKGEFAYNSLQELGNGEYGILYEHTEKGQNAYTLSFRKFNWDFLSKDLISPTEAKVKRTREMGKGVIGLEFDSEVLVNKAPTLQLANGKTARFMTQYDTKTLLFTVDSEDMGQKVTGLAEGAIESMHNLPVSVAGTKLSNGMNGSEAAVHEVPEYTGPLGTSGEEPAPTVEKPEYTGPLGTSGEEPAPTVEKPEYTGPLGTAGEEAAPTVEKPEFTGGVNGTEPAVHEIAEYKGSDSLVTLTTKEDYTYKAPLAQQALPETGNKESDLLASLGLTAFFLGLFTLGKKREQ

[32] = Erythrocyte hemolysis assay; assay type: cell-based, human; conditions: human, erythrocytes
[33] = test system: human erythrocytes; assay: Erythrocyte hemolysis assay; assay type: cell-based; conditions: observed in HA assay with D39 protein
[34] = test system: S. pneumoniae; assay: Broth microdilution assay; assay type: cell-based; conditions: Streptococcus pneumoniae, read-out: MIC90 values
In short: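 Pneumococci were pre-grown in BHI with gentle shaking at 37°C for 4–5 h (mid-exponential), adjusted to McFarland 0.5 (1.5 × 10^8 cfu/mL) and diluted 50× in BHI. 50 µL bacteria plus 100 µL of two-fold compound dilutions (top 50 or 200 µM) in BHI were run in duplicate, overnight at 37°C, 5% CO₂. OD620 at 18 h minus 0 h was taken relative to no-compound growth control; MIC90 is 90% turbidity reduction.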

[35] = test system: S. pneumoniae; assay: Biofilm inhibition assay; assay type: cell-based; conditions: range among all tested strains
[36] = test system: S. pneumoniae; assay: Bactericidal activity, studied pneumococci; assay type: cell-based
[37] = test system: S. pneumoniae DSM20566 adherence to A549 cells; assay: Adherence inhibition assay on A549 cells; assay type: cell-based; conditions: Streptococcus pneumoniae, DSM20566, A549, 1.5 h, read-out: concentration giving 50% reduction in adherence levels (AIC50)
[38] = test system: S. pneumoniae PN8828 adherence to A549 cells; assay: Adherence inhibition assay on A549 cells; assay type: cell-based; conditions: Streptococcus pneumoniae, A549, 1.5 h, read-out: concentration giving 50% reduction in adherence levels (AIC50)
[39] = test system: A549 cells; assay: Cytotoxicity on confluent A549 cell monolayers; assay type: cell-based, human; conditions: 12.50 μM, A549, 72 h
In short: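 Three-day-old confluent A549 monolayers were exposed to two-fold serial compound dilutions in duplicate for 72 h at 37°C, 5% CO₂. Cells were washed, fixed and crystal violet-stained, and dye was eluted in citrate/HCl/ethanol buffer for OD550. Viability is relative to six untreated controls. CC50 comes from mean dose-response curves of at least three assays. Morphology at 12.5 µM was checked by phase-contrast microscopy.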

[40] = test system: pneumococcal adherence to pulmonary epithelial A549 cells
[41] = biological target: viral NAs; conditions: ref Collins et al., 2008; cited from earlier work

T1 sequence (P62575 54-1006): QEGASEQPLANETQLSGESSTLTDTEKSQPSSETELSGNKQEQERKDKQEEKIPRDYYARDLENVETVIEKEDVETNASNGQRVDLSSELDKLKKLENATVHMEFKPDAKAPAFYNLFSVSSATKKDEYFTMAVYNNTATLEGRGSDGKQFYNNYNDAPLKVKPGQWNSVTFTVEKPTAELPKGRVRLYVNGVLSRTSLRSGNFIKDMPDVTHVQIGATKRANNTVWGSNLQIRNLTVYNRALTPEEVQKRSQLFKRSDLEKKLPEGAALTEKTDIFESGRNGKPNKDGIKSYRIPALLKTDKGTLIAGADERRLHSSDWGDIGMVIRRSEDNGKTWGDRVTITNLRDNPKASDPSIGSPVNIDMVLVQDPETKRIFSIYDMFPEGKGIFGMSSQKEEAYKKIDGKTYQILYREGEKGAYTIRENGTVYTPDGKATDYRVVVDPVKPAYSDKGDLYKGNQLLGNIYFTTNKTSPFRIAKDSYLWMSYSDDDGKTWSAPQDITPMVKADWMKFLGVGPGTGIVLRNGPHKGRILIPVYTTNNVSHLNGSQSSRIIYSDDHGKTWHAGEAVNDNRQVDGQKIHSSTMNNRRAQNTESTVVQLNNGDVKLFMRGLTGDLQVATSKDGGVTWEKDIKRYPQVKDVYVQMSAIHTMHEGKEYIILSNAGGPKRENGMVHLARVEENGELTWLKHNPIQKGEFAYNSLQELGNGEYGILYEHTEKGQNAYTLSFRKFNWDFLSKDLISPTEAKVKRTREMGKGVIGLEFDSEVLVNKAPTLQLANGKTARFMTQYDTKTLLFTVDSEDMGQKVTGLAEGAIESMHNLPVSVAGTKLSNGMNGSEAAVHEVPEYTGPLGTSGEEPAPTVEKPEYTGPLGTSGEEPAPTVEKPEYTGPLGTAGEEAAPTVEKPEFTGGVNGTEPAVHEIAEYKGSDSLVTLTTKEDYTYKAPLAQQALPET

Row | Structure (SMILES) | Inhibitory concentration (HA assay) [3] [µM] | Inhibitory concentration (HA assay) [4] [µM] | Inhibitory concentration (HA assay) [5] [µM] | MIC [6] [µM] | MIC [7] [µM] | 90% minimal biofilm inhibitory concentration [15] [µM] | 90% minimal biofilm inhibitory concentration [16] [µM] | 90% minimal biofilm inhibitory concentration [17] [µM] | 90% minimal biofilm inhibitory concentration [18] [µM] | 90% minimal biofilm inhibitory concentration [19] [µM] | 90% minimal biofilm inhibitory concentration [20] [µM] | 90% minimal biofilm inhibitory concentration [21] [µM] | 90% minimal biofilm inhibitory concentration [22] [µM] | 90% minimal biofilm inhibitory concentration [23] [µM] | Bactericidal concentration [24] [µM] | Bactericidal concentration [25] [µM] | Bactericidal concentration [26] [µM] | Bactericidal concentration [27] [µM] | Bactericidal concentration [28] [µM] | Bactericidal concentration [29] [µM] | further results
1 | CC(=O)N[C@H]1[C@H]([C@H](O)[C@H](O)CO)OC(C(=O)O)=C[C@@H]1N=C(N)N [zanamivir] | >100 | >100 | >100 | > 50 | > 50 | > 50 | > 50 | > 50 | > 50 | > 50 | > 50 | > 50 | > 50 | > 50 | > 50 | > 50 | > 50 | > 50 | > 50 | > 50 | inhibition of NA activity, FL-based assay (in words) [1]: did not show an effect; inhibition of NA activity, CL-based assay (in words) [2]: inefficacy; MIC [8]: > 50 µM; MIC [9]: > 50 µM; MIC [10]: > 50 µM; MIC [11]: > 50 µM; MIC [12]: > 50 µM; MIC [13]: > 50 µM; MIC [14]: > 50 µM; inhibitory potency to pneumococcal NA (in words) [30]: weak
2 | COc1cc2oc(-c3ccc(O)cc3O)c(CC=C(C)C)c(=O)c2c(O)c1/C=C/C(C)C [artocarpin] | 7.7 ± 4.0 |  | 2.6 ± 1.1 | 5.58 ± 0.97 (≈ 2.44 µg/mL) | 1.29 ± 0.31 (≈ 0.563 µg/mL) | 2.88 ± 0.07 | 2.22 ± 0.76 | 2.37 ± 0.67 | 2.97 ± 0.13 | 2.73 ± 0.27 | 2.02 ± 0.62 | 1.15 ± 0.34 | 1.40 ± 0.07 | 2.35 ± 0.68 | 3.13 ± 0.00 | 2.50 ± 0.77 | 4.69 ± 1.98 | 2.74 ± 0.68 | 3.44 ± 1.53 | 3.32 ± 1.94 | activity in HA assay (in words) ([4]; reference strain D39): no activity; mechanism of inhibition [31]: mixed-type inhibition; hemolysis at 3 h, 31.6 µM [32]: 20%; concentration at which erythrocytes were lysed [33]: b The erythrocytes were lysed in the presence of artocarpin at concentrations higher than 10 µM.; MIC [8]: 5.75 ± 0.13 µM (≈ 2.51 µg/mL); MIC [9]: 3.45 ± 2.05 µM (≈ 1.51 µg/mL); MIC [10]: 3.39 ± 2.1 µM (≈ 1.48 µg/mL); MIC [11]: 1.12 ± 0.37 µM (≈ 0.489 µg/mL); MIC [12]: 1.45 ± 0.01 µM (≈ 0.633 µg/mL); MIC [13]: 0.99 ± 0.48 µM (≈ 0.432 µg/mL); MIC [14]: 1.45 ± 0.04 µM (≈ 0.633 µg/mL); MIC90 [34]: 0.99 to 5.75 µM (≈ 0.432 to 2.51 µg/mL); mean MBIC90 values [35]: 1.15 to 2.97 µM; factor of reduction of viability of pneumococci ([36]; within 18 h): > 1000; IC50 [37]: 7.5 µM; IC50 [38]: 4.1 µM; cytotoxic effect (in words) [39]: no cytotoxic effect; effect on A549 cell viability under adherence assay conditions (in words) [40]: did not affect cell viability
3 | CCC(CC)O[C@@H]1C=C(C(=O)O)C[C@H](N)[C@H]1NC(C)=O [oseltamivir, Oseltamivir carboxylate] | 2.1 ± 1.3 | 10.0 ± 0.0 | 0.3 ± 0.0 |  |  | > 50 | > 50 | > 50 | > 50 | > 50 | > 50 | > 50 | > 50 | > 50 | > 50 | > 50 | > 50 | > 50 | > 50 | > 50 | factor by which inhibitory activity on bacterial NAs is lower than on viral NAs ([31]; compared to viral NAs Ki of 0.32 nM): 1000; Ki ([31]; rNanA of DSM20566, MUNANA substrate): 0.23 µM; mechanism of inhibition [31]: competitively inhibited; concentration up to which no inhibitory or bactericidal activity was exhibited ([36]; maximum tested concentration): > 50 µM; effect on adhesion of pneumococci to A549 cells (in words) ([40]; DSM20566 and PN8828): did not reduce pneumococcal adherence; Ki [41]: 0.00032 µM; inhibitory potency to pneumococcal NA (in words) [30]: medium
